According to ChEMBL document CHEMBL1165856, “Naftifine-analogues as anti-Trypanosoma cruzi agents” (Eur J Med Chem, 2010):
Converted amounts (≈) assume the structure as drawn. “And” between values parts separate entries of the source, which are not always exact repeats. Identical values can stand only once.

Columns and labels:
Cryptococcus neoformans = assay: Antifungal activity against Cryptococcus neoformans ATCC 32264 after 48 hrs; format: functional
Summary of the method: (§1)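 CLSI M27-A2 broth microdilution in RPMI 1640 buffered to pH 7.0 with MOPS. Inoculum is 10³ CFU/mL from Sabouraud-grown yeasts. Compound is two-fold serially diluted, final DMSO ≤1%. Incubated at 35 °C in a moist, dark chamber and read visually at 48 h. MIC is the lowest concentration giving total growth inhibition.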

[1] = Selectivity index, ratio of ID50 for mouse J774 cells to ID50 for Trypanosoma cruzi Tulahuen 2; format: toxicity, cell-based; settings: J774 cells versus Trypanosoma cruzi Tulahuen 2
Summary of the method: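 Selectivity index is the ID50 in J-774 macrophages (48 h MTT) divided by the ID50 against Tulahuen 2 epimastigotes (day-5 A600 growth).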

[2] = Cytotoxicity against mouse J774 cells after 48 hrs by MTT assay; format: cell-based; settings: read-out: ID50
Summary of the method: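 J-774 macrophages were seeded at 1 × 10⁵ cells/well in RPMI 1640 with 20% heat-inactivated FCS and left to attach for 48 h at 37 °C in 5% CO₂. Cells were then exposed to compounds for 48 h. MTT was added at 0.4 mg/mL final, formazan was dissolved in DMSO, and A595 was read. ID50 is the concentration cutting control absorbance by 50%, averaged over three experiments.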

Candida tropicalis = assay: Antifungal activity against Candida tropicalis C 131 2000 after 48 hrs; format: functional; summary of the method: as §1
Nannizzia gypsea = assay: Antifungal activity against Microsporum gypseum C 115 after 48 hrs; format: functional; settings: C 115, 48 h
Summary of the method: (§2)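 Dermatophytes were tested by CLSI M38-A microdilution in MOPS-buffered RPMI 1640 at pH 7.0. Inoculum is 10³ CFU/mL, with two-fold serial compound dilutions and final DMSO ≤1%. Trays are kept at 28–30 °C in a moist, dark chamber. MIC is the lowest concentration with total growth inhibition, read visually when control growth allows.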

Aspergillus fumigatus = assay: Antifungal activity against Aspergillus fumigatus ATCC 26934 after 48 hrs; format: functional; settings: ATCC 26934, 48 h
Summary of the method: (§3)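 Aspergillus spp. were tested by CLSI M38-A broth microdilution in RPMI 1640 with MOPS at pH 7.0. Spore inoculum is 10³ CFU/mL, with two-fold compound dilutions and final DMSO ≤1%. Incubated at 35 °C in a moist, dark chamber. MIC is read visually as total growth inhibition, at a time set by growth of the control fungus.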

Trypanosoma cruzi [3] = assay: Antitrypanosomal activity against Trypanosoma cruzi CL Brener; format: functional; settings: read-out: ID50 (the source's name)
Summary of the method: (§4)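 Epimastigotes were grown at 28 °C in BHI-tryptose with 5% FBS. Stationary-phase parasites are inoculated at 8 × 10⁶ cells/mL into medium containing increasing drug concentrations from DMSO stock (final DMSO ≤0.4%; vehicle control). Growth is followed by A600. ID50 is the concentration that halves the day-5 absorbance ratio relative to control.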

Aspergillus flavus = assay: Antifungal activity against Aspergillus flavus ATCC 9170 after 48 hrs; format: functional; settings: ATCC 9170, 48 h; summary of the method: as §3
[4] = tested on: Trichophyton mentagrophytes; assay: Antifungal activity against Trichophyton mentagrophytes ATCC 9972 after 48 hrs; format: functional; settings: ATCC 9972, 48 h; summary of the method: as §2
Trichophyton rubrum = assay: Antifungal activity against Trichophyton rubrum C 113 after 48 hrs; format: functional; settings: C 113, 48 h; summary of the method: as §2
Candida albicans = assay: Antifungal activity against Candida albicans ATCC 10231 after 48 hrs; format: functional; settings: ATCC 10231, 48 h; summary of the method: as §1
Trypanosoma cruzi [5] = assay: Antitrypanosomal activity against Trypanosoma cruzi Tulahuen 2; format: functional; settings: read-out: ID50 (the source's name); summary of the method: as §4
Aspergillus niger = assay: Antifungal activity against Aspergillus niger ATCC 9029 after 48 hrs; format: functional; settings: ATCC 9029, 48 h; summary of the method: as §3
Saccharomyces cerevisiae = assay: Antifungal activity against Saccharomyces cerevisiae ATCC 9763 after 48 hrs; format: functional; settings: ATCC 9763, 48 h; summary of the method: as §1
[6] = Candida tropicalis, C 131 2000, 48 h, read-out: MIC

O=[N+]([O-])c1ccc2c(c1)c(OCc1ccccc1)nn2CCCCCN1CCN(C/C=C/c2ccccc2)CC1
MIC (Cryptococcus neoformans): 62.5 µg/mL and 31.2 µg/mL | selectivity ratio [1]: < 9.4 | CC50 at 48 h [2]: < 100 µM | MIC (Candida tropicalis; [6]): > 250 µg/mL | MFC (Nannizzia gypsea): 125 µg/mL (≈ 232 µM) | MIC (Nannizzia gypsea): 62.5 µg/mL (≈ 116 µM) | MIC (Aspergillus fumigatus): > 250 µg/mL | IC50 (Trypanosoma cruzi [3]): 4.5 µM | MIC (Aspergillus flavus): > 250 µg/mL | MFC [4]: 125 µg/mL (≈ 232 µM) | MIC [4]: 62.5 µg/mL (≈ 116 µM) | MFC (Trichophyton rubrum): 125 µg/mL (≈ 232 µM) | MIC (Trichophyton rubrum): 62.5 µg/mL (≈ 116 µM) | MIC (Candida albicans): > 250 µg/mL | IC50 (Trypanosoma cruzi [5]): 10.6 µM | MIC (Aspergillus niger): > 250 µg/mL | MIC (Saccharomyces cerevisiae): > 250 µg/mL

COc1nn(CCOCCN2CCN(C/C=C/c3ccccc3)CC2)c2ccc([N+](=O)[O-])cc12
MFC (Cryptococcus neoformans; Cryptococcus neoformans, ATCC 32264, 48 h): 62.5 µg/mL (≈ 134 µM) | MIC (Cryptococcus neoformans; Cryptococcus neoformans, ATCC 32264, 48 h, read-out: MIC): 62.5 µg/mL (≈ 134 µM) | selectivity ratio [1]: < 26.3 | CC50 at 48 h [2]: < 100 µM | MIC (Candida tropicalis): 125 µg/mL (≈ 268 µM) | MIC (Candida tropicalis; [6]): 125 µg/mL (≈ 268 µM) | MFC (Nannizzia gypsea): 125 µg/mL (≈ 268 µM) | MIC (Nannizzia gypsea): 62.5 µg/mL (≈ 134 µM) | MIC (Aspergillus fumigatus): > 250 µg/mL | IC50 (Trypanosoma cruzi [3]): 7.9 µM | MIC (Aspergillus flavus): > 250 µg/mL | MFC [4]: 125 µg/mL (≈ 268 µM) | MIC [4]: 62.5 µg/mL (≈ 134 µM) | MFC (Trichophyton rubrum): 125 µg/mL (≈ 268 µM) | MIC (Trichophyton rubrum): 62.5 µg/mL (≈ 134 µM) | MFC (Candida albicans): 125 µg/mL (≈ 268 µM) | MIC (Candida albicans): 125 µg/mL (≈ 268 µM) | IC50 (Trypanosoma cruzi [5]): 3.8 µM | MIC (Aspergillus niger): > 250 µg/mL | MFC (Saccharomyces cerevisiae): 62.5 µg/mL (≈ 134 µM) | MIC (Saccharomyces cerevisiae): 62.5 µg/mL (≈ 134 µM)

CN(C/C=C/c1ccccc1)Cc1ccc2no[n+]([O-])c2c1
selectivity ratio [1]: < 4.4 | CC50 at 48 h [2]: < 100 µM | IC50 (Trypanosoma cruzi [3]): 16.9 µM | IC50 (Trypanosoma cruzi [5]): 22.6 µM
